22 compounds from ChEMBL document CHEMBL1148492, “Synthesis and structure-activity relationship study of potent cytotoxic analogues of the marine alkaloid Lamellarin D” (2006) can be followed below.

Structures are written as SMILES. Calls of active or inactive are those of the source. No cut-off for these calls is given here.

One test relates to A549. The test can be described thus: Antiproliferative activity against human A549 cell line after 72 hrs by SRB assay. It counts as functional. The note with it: A549, 72 h. The essentials: (§1)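 Cells seeded at 5×10³/well in RPMI and allowed to attach in drug-free medium for 18 h. Compounds were added in DMSO/H2O (3:7) and exposure was continuous for 72 h. Cells were then fixed with cold 50% TCA for 60 min at 4°C, stained with 0.4% SRB in 1% acetic acid for 10 min at room temperature, solubilized in Tris, and OD was read at 490 nm. GI50 was derived from 100×[(T−T0)/(C−T0)]=50.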
One may read the GI50 as the concentration at which growth is held to half of that of the control. As to `COC(=O)c1c(-c2ccc(OC)c(OC)c2O)c(-c2cccc(O)c2)c2n1CCc1cc(O)c(OC)cc1-2`, the GI50 was 14.7 µM.

Take `COC(=O)c1c(-c2cc(OC)c(O)cc2OC)c(-c2ccc(O)c(OC)c2)c2n1CCc1cc(O)c(OC)cc1-2`: the GI50 was found to be 8.9 µM.

Take `COC(=O)c1c(-c2ccc(O)cc2O)c(-c2cccc(O)c2)c2c3cc(OC)c(O)cc3ccn12`: halving of growth (GI50) required 20.8 µM.

With `COC(=O)c1c(-c2cccs2)c(-c2cccs2)c2c3cc(OC)c(O)cc3ccn12`, the GI50 was determined as 20.4 µM.

For the next test, the system named is A549. In words: Antiproliferative activity against human A549 cell line after 72 hrs by SRB assay at 10 ug/mL.
Conditions: not given
It is filed as functional, cell-based. On the technique in general: In SRB staining, fixed cells bind dye roughly in proportion to their protein.
On to `COC(=O)c1cc(-c2ccc(N(C)C)cc2)c2n1CCc1cc(O)c(OC)cc1-2`, for which the result was inactive.

Take `COC(=O)c1cc(-c2cc(OC)c(OC)c(OC)c2)c2c3cc(OC)c(O)cc3ccn12`: the result was inactive.

On to `COC(=O)c1c(-c2cc(OC)c(OC)c(OC)c2)c(-c2cc(OC)c(OC)c(OC)c2)c2c3cc(OC)c(O)cc3ccn12`, for which the result was inactive.

On to `COC(=O)c1c(-c2ccc(OC(F)(F)F)cc2)c(-c2ccc(OC(F)(F)F)cc2)c2n1CCc1cc(O)c(OC)cc1-2`, for which the result was inactive.

Take `COC(=O)c1cc(-c2ccc(OC(C)C)c(OC)c2)c2n1CCc1cc(OC(C)C)c(OC)cc1-2`: the outcome was inactive.

As to `COC(=O)c1c(-c2ccc(OC)c(OC)c2)c(-c2ccc(O)c(OC)c2)c2c3cc(OC)c(O)cc3ccn12`, the result was inactive.

For `COC(=O)c1cc(-c2cc(OC)ccc2OC)c2n1CCc1cc(O)c(OC)cc1-2`, the outcome was inactive.

Turning to `COC(=O)c1c(-c2cc(OC)c(O)cc2OC)c(-c2ccc(O)c(OC)c2)c2c3cc(OC)c(O)cc3ccn12`, the outcome was inactive.

For `COC(=O)c1c(-c2cc(OC)c(OC(C)C)cc2OC(C)C)c(-c2ccc(OC(C)C)c(OC)c2)c2n1CCc1cc(OC(C)C)c(OC)cc1-2`, the outcome was inactive.

In the case of `COC(=O)c1c(-c2ccc(OC)c(OC)c2)c(-c2ccc(OC)c(OC)c2)c2c3cc(OC)c(O)cc3ccn12`, the result was inactive.

Consider `COC(=O)c1cc(-c2cc(OC)c(OC)c(OC)c2)c2n1CCc1cc(OC(C)C)c(OC)cc1-2`, for which the outcome was inactive.

Consider `COC(=O)c1c(-c2cccs2)c(-c2cccs2)c2c3cc(OC)c(OC(C)C)cc3ccn12`, for which the outcome was inactive.

With `COC(=O)c1cc(-c2ccc(N(C)C)cc2)c2n1CCc1cc(OC(C)C)c(OC)cc1-2`, the result was inactive.

For the compound `COC(=O)c1c(-c2ccc(OC(F)(F)F)cc2)c(-c2ccc(OC(F)(F)F)cc2)c2c3cc(OC)c(O)cc3ccn12`, the outcome was inactive.

`COC(=O)c1c(-c2ccc(O)cc2)c(-c2ccc(O)cc2)c2n1CCc1cc(O)c(OC)cc1-2`: the outcome was inactive.

Take `COC(=O)c1c(-c2cccs2)c(-c2cccs2)c2n1CCc1cc(OC(C)C)c(OC)cc1-2`: the outcome was inactive.

As to `COC(=O)c1cc(-c2cccs2)c2c3cc(OC)c(O)cc3ccn12`, the result was inactive.

As to `COC(=O)c1c(-c2ccc(N(C)C)cc2)c(-c2ccc(N(C)C)cc2)c2n1CCc1cc(O)c(OC)cc1-2`, the result was inactive.

The next test deals with MDA-MB-231. The test can be described thus: Antiproliferative activity against human MDA-MB-231 cell line after 72 hrs by SRB assay. It is filed as functional. The note with it: MDA-MB-231, 72 h. In short, it runs like this: as §1
For the compound `COC(=O)c1cc(-c2cc(OC)ccc2OC)c2n1CCc1cc(O)c(OC)cc1-2`, the GI50 came to 12.7 µM.

`COC(=O)c1c(-c2ccc(OC)c(OC)c2O)c(-c2cccc(O)c2)c2n1CCc1cc(O)c(OC)cc1-2`: growth was halved (GI50) at 15.7 µM.

As for `COC(=O)c1cc(-c2cccs2)c2c3cc(OC)c(O)cc3ccn12`, growth was halved (GI50) at 26.3 µM.

Take `COC(=O)c1c(-c2cc(OC)c(O)cc2OC)c(-c2ccc(O)c(OC)c2)c2n1CCc1cc(O)c(OC)cc1-2`: growth was halved (GI50) at 7.6 µM.

`COC(=O)c1c(-c2ccc(O)cc2O)c(-c2cccc(O)c2)c2c3cc(OC)c(O)cc3ccn12` showed a GI50 of 10.6 µM.

`COC(=O)c1c(-c2cccs2)c(-c2cccs2)c2c3cc(OC)c(O)cc3ccn12` displayed a 50% growth inhibitory concentration (GI50) of 19.7 µM.

As for `COC(=O)c1c(-c2ccc(N(C)C)cc2)c(-c2ccc(N(C)C)cc2)c2n1CCc1cc(O)c(OC)cc1-2`, halving of growth (GI50) required 13.7 µM.

In a further test the test system is MDA-MB-231. In words: Antiproliferative activity against human MDA-MB-231 cell line after 72 hrs by SRB assay at 10 ug/mL. It is filed as functional, cell-based.
Conditions: not given
`COC(=O)c1cc(-c2ccc(N(C)C)cc2)c2n1CCc1cc(O)c(OC)cc1-2`: the outcome was inactive.

Consider `COC(=O)c1cc(-c2cc(OC)c(OC)c(OC)c2)c2c3cc(OC)c(O)cc3ccn12`, for which the outcome was inactive.

With `COC(=O)c1c(-c2cc(OC)c(OC)c(OC)c2)c(-c2cc(OC)c(OC)c(OC)c2)c2c3cc(OC)c(O)cc3ccn12`, the outcome was inactive.

As for `COC(=O)c1c(-c2ccc(OC(F)(F)F)cc2)c(-c2ccc(OC(F)(F)F)cc2)c2n1CCc1cc(O)c(OC)cc1-2`, the outcome was inactive.

As for `COC(=O)c1cc(-c2ccc(OC(C)C)c(OC)c2)c2n1CCc1cc(OC(C)C)c(OC)cc1-2`, the outcome was inactive.

On to `COC(=O)c1c(-c2ccc(OC)c(OC)c2)c(-c2ccc(O)c(OC)c2)c2c3cc(OC)c(O)cc3ccn12`, for which the outcome was inactive.

For the compound `COC(=O)c1c(-c2cc(OC)c(O)cc2OC)c(-c2ccc(O)c(OC)c2)c2c3cc(OC)c(O)cc3ccn12`, the result was inactive.

In the case of `COC(=O)c1c(-c2cc(OC)c(OC(C)C)cc2OC(C)C)c(-c2ccc(OC(C)C)c(OC)c2)c2n1CCc1cc(OC(C)C)c(OC)cc1-2`, the result was inactive.

`COC(=O)c1c(-c2ccc(OC)c(OC)c2)c(-c2ccc(OC)c(OC)c2)c2c3cc(OC)c(O)cc3ccn12`: the outcome was inactive.

For `COC(=O)c1cc(-c2cc(OC)c(OC)c(OC)c2)c2n1CCc1cc(OC(C)C)c(OC)cc1-2`, the result was inactive.

For the compound `COC(=O)c1c(-c2cccs2)c(-c2cccs2)c2c3cc(OC)c(OC(C)C)cc3ccn12`, the result was inactive.

`COC(=O)c1cc(-c2ccc(N(C)C)cc2)c2n1CCc1cc(OC(C)C)c(OC)cc1-2`: the result was inactive.

Take `COC(=O)c1c(-c2ccc(OC(F)(F)F)cc2)c(-c2ccc(OC(F)(F)F)cc2)c2c3cc(OC)c(O)cc3ccn12`: the outcome was inactive.

As to `COC(=O)c1c(-c2ccc(O)cc2)c(-c2ccc(O)cc2)c2n1CCc1cc(O)c(OC)cc1-2`, the outcome was inactive.

Regarding `COC(=O)c1c(-c2cccs2)c(-c2cccs2)c2n1CCc1cc(OC(C)C)c(OC)cc1-2`, the result was inactive.

The subject of another test is HT-29. The test can be described thus: Antiproliferative activity against human HT29 cell line after 72 hrs by SRB assay at 10 ug/mL. It counts as functional, cell-based.
Conditions: not given
As to `COC(=O)c1cc(-c2ccc(N(C)C)cc2)c2n1CCc1cc(O)c(OC)cc1-2`, the outcome was inactive.

As to `COC(=O)c1cc(-c2cc(OC)c(OC)c(OC)c2)c2c3cc(OC)c(O)cc3ccn12`, the outcome was inactive.

Turning to `COC(=O)c1c(-c2cc(OC)c(OC)c(OC)c2)c(-c2cc(OC)c(OC)c(OC)c2)c2c3cc(OC)c(O)cc3ccn12`, the outcome was inactive.

`COC(=O)c1c(-c2ccc(OC(F)(F)F)cc2)c(-c2ccc(OC(F)(F)F)cc2)c2n1CCc1cc(O)c(OC)cc1-2`: the result was inactive.

Take `COC(=O)c1cc(-c2ccc(OC(C)C)c(OC)c2)c2n1CCc1cc(OC(C)C)c(OC)cc1-2`: the result was inactive.

Regarding `COC(=O)c1c(-c2ccc(OC)c(OC)c2)c(-c2ccc(O)c(OC)c2)c2c3cc(OC)c(O)cc3ccn12`, the result was inactive.

Regarding `COC(=O)c1cc(-c2cc(OC)ccc2OC)c2n1CCc1cc(O)c(OC)cc1-2`, the outcome was inactive.

With `COC(=O)c1c(-c2cc(OC)c(O)cc2OC)c(-c2ccc(O)c(OC)c2)c2c3cc(OC)c(O)cc3ccn12`, the result was inactive.

For the compound `COC(=O)c1c(-c2cc(OC)c(OC(C)C)cc2OC(C)C)c(-c2ccc(OC(C)C)c(OC)c2)c2n1CCc1cc(OC(C)C)c(OC)cc1-2`, the outcome was inactive.

For the compound `COC(=O)c1c(-c2ccc(OC)c(OC)c2)c(-c2ccc(OC)c(OC)c2)c2c3cc(OC)c(O)cc3ccn12`, the result was inactive.

`COC(=O)c1cc(-c2cc(OC)c(OC)c(OC)c2)c2n1CCc1cc(OC(C)C)c(OC)cc1-2`: the result was inactive.

With `COC(=O)c1c(-c2cccs2)c(-c2cccs2)c2c3cc(OC)c(OC(C)C)cc3ccn12`, the outcome was inactive.

Take `COC(=O)c1cc(-c2ccc(N(C)C)cc2)c2n1CCc1cc(OC(C)C)c(OC)cc1-2`: the outcome was inactive.

For `COC(=O)c1c(-c2ccc(OC(F)(F)F)cc2)c(-c2ccc(OC(F)(F)F)cc2)c2c3cc(OC)c(O)cc3ccn12`, the result was inactive.

With `COC(=O)c1c(-c2ccc(OC)c(OC)c2O)c(-c2cccc(O)c2)c2n1CCc1cc(O)c(OC)cc1-2`, the result was inactive.

As for `COC(=O)c1c(-c2ccc(O)cc2)c(-c2ccc(O)cc2)c2n1CCc1cc(O)c(OC)cc1-2`, the outcome was inactive.

Consider `COC(=O)c1c(-c2cccs2)c(-c2cccs2)c2n1CCc1cc(OC(C)C)c(OC)cc1-2`, for which the result was inactive.

For `COC(=O)c1cc(-c2cccs2)c2c3cc(OC)c(O)cc3ccn12`, the outcome was inactive.

`COC(=O)c1c(-c2cc(OC)c(O)cc2OC)c(-c2ccc(O)c(OC)c2)c2n1CCc1cc(O)c(OC)cc1-2`: the outcome was inactive.

Regarding `COC(=O)c1c(-c2ccc(O)cc2O)c(-c2cccc(O)c2)c2c3cc(OC)c(O)cc3ccn12`, the outcome was inactive.

For `COC(=O)c1c(-c2cccs2)c(-c2cccs2)c2c3cc(OC)c(O)cc3ccn12`, the result was inactive.

With `COC(=O)c1c(-c2ccc(N(C)C)cc2)c(-c2ccc(N(C)C)cc2)c2n1CCc1cc(O)c(OC)cc1-2`, the result was inactive.
